Experimental data taken from ChEMBL document CHEMBL4808225, “Discovery and Characterization of Selective and Ligand-Efficient DYRK Inhibitors” (J Med Chem, 2021).

Columns and labels:
[1] = biological target: T1, Dual specificity protein kinase CLK1 (Homo sapiens, UniProt P49759); experiment: Binding affinity to wild-type human full length CLK1 (M1 to I484 residues) expressed in bacterial expression system measured after 1 hr by competitive binding assay
Target sequence in this assay (P49759 whole entry, the tested form may be a part): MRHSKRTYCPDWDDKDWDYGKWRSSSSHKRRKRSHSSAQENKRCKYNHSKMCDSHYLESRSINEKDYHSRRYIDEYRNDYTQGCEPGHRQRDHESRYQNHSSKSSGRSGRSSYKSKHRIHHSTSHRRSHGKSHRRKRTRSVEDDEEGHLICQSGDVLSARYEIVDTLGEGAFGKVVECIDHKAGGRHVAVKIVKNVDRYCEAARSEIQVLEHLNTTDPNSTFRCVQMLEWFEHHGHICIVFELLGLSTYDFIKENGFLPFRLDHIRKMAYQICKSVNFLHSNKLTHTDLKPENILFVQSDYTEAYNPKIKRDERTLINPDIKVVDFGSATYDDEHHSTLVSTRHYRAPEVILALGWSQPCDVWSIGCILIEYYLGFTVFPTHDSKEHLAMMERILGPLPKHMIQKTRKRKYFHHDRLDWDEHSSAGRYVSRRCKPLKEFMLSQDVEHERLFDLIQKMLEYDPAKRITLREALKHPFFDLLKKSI

[2] = biological target: Dual specificity tyrosine-phosphorylation-regulated kinase 1B (Homo sapiens) (UniProt Q9Y463); experiment: Inhibition of wild-type human full length DYRK1B (M1 to S629 residues) expressed in bacterial expression system assessed as remaining activity at 1 uM by Kinomescan method relative to control
Dual specificity tyrosine-phosphorylation-regulated kinase 1B (Homo sapiens), sequence (Q9Y463 whole entry, looked up, the tested form may be a part): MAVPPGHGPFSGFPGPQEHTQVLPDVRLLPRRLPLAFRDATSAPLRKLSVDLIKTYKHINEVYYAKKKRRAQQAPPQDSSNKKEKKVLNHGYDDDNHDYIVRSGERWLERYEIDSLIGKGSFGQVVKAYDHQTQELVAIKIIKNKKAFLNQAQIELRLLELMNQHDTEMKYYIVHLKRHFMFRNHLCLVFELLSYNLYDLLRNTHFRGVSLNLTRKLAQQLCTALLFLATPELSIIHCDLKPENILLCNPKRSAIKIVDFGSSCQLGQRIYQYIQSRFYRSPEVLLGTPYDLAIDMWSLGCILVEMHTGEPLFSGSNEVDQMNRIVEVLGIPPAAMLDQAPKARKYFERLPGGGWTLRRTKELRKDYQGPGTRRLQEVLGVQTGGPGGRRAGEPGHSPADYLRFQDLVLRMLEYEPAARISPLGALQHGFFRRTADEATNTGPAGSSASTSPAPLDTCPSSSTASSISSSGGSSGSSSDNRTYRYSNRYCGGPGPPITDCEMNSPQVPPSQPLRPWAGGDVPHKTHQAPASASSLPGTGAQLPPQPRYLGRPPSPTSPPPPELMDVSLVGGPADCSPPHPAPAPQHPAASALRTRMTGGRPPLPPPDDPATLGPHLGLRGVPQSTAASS
Procedure, shortened: (§1)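 KINOMEscan competition binding panel run with inhibitor at 1 μM; read-out is remaining kinase activity (percent of control).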

[3] = biological target: Dual specificity protein kinase CLK4 (Homo sapiens, UniProt Q9HAZ1); experiment: Binding affinity to wild-type human partial length CLK4 (R135 to K481 residues) expressed in bacterial expression system measured after 1 hr by competitive binding assay
Dual specificity protein kinase CLK4, sequence (Q9HAZ1 whole entry, the tested form may be a part): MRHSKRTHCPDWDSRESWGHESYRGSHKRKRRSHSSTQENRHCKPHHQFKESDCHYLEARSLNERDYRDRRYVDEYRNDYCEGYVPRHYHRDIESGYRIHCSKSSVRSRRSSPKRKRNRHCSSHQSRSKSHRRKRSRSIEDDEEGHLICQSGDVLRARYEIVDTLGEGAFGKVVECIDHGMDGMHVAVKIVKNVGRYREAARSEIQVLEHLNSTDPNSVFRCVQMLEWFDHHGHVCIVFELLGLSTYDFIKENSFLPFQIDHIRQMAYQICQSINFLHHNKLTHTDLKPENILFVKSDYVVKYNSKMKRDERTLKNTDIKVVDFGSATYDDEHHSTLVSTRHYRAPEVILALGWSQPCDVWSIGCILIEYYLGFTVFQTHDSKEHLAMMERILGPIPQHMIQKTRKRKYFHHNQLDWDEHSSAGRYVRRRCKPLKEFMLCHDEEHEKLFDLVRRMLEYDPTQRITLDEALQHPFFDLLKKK

[4] = Half life in Sprague-Dawley rat at 1 mg/kg, iv; assay type: ADME, organism-based; details: in vivo
Procedure, shortened: (§2)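 Single intravenous dose of 1 mg/kg given to fed Sprague–Dawley rats (n = 3); plasma and brain samples collected for pharmacokinetic parameters, with total brain:plasma ratio computed.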

[5] = Cmax in Sprague-Dawley rat at 1 mg/kg, iv; assay type: ADME, organism-based; design: route intravenous, dose 1 mg/kg; details: in vivo; procedure, shortened: as §2
[6] = biological target: Glycogen synthase kinase-3 beta (Homo sapiens) (UniProt P49841); experiment: Inhibition of wild-type human full length GSK3B (M1 to T433 residues) expressed in mammalian expression system assessed as remaining activity at 1 uM by Kinomescan method relative to control; procedure, shortened: as §1
Glycogen synthase kinase-3 beta (Homo sapiens), sequence (P49841 whole entry, looked up, the tested form may be a part): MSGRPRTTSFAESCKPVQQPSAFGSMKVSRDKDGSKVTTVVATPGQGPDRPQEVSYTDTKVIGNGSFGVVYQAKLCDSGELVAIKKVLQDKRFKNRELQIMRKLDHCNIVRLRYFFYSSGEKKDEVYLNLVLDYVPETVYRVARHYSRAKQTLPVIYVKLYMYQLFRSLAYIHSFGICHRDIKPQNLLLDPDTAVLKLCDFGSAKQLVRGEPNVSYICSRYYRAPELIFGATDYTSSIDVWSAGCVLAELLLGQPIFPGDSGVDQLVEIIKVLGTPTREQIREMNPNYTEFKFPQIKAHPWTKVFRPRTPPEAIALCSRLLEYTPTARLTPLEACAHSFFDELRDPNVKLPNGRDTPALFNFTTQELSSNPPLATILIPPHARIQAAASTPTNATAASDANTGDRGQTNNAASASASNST

[7] = Initial plasma concentration in Sprague-Dawley rat at 1 mg/kg, iv; assay type: ADME, organism-based; details: in vivo; procedure, shortened: as §2
[8] = AUClast in Sprague-Dawley rat at 1 mg/kg, iv; assay type: ADME, organism-based; design: route intravenous, time 0 - last, dose 1 mg/kg; details: in vivo; procedure, shortened: as §2
[9] = biological target: T2, Serine/threonine-protein kinase haspin (Homo sapiens, UniProt Q8TF76); experiment: Binding affinity to wild-type human partial length HASPIN (I452 to K798 residues) expressed in mammalian expression system measured after 1 hr by competitive binding assay
T2 sequence (Q8TF76 whole entry): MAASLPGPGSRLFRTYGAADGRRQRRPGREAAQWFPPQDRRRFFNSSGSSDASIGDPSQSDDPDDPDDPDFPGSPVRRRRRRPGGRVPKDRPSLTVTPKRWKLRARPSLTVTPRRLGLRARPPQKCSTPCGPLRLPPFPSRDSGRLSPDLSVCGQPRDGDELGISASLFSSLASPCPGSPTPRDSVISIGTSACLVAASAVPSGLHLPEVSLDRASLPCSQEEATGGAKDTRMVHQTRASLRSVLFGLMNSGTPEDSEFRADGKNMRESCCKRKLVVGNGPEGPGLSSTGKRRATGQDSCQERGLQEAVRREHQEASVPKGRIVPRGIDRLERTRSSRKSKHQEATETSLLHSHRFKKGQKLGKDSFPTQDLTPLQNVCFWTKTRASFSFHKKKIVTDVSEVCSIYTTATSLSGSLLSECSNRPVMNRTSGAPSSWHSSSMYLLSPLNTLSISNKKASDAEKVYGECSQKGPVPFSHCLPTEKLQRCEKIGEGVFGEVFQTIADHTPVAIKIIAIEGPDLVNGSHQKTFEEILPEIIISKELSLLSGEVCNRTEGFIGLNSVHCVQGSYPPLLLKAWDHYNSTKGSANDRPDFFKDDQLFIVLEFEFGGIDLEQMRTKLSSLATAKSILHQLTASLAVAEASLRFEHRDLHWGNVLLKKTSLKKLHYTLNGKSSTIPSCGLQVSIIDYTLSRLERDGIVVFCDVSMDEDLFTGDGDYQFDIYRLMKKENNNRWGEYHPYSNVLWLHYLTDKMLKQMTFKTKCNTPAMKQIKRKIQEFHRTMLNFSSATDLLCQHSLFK

[10] = Tmax in Sprague-Dawley rat at 1 mg/kg, iv; assay type: ADME, organism-based; details: in vivo; procedure, shortened: as §2
[11] = Metabolic stability in rat liver microsomes; assay type: ADME, Microsome; details: read-out: Stabilty
[12] = MRT in Sprague-Dawley rat at 1 mg/kg, iv; assay type: ADME, organism-based; details: in vivo; procedure, shortened: as §2
[13] = Ratio of drug concentration in brain to plasma in Sprague-Dawley rat at 1 mg/kg, iv; assay type: ADME, organism-based; procedure, shortened: as §2
[14] = biological target: T1, Dual specificity protein kinase CLK1; experiment: Inhibition of wild-type human full length CLK1 (M1 to I484 residues) expressed in bacterial expression system assessed as remaining activity at 1 uM by Kinomescan method relative to control; procedure, shortened: as §1
Target sequence in this assay (P49759 whole entry, looked up, the tested form may be a part): as the sequence (P49759 whole entry, the tested form may be a part) above

[15] = biological target: T3, Dual specificity tyrosine-phosphorylation-regulated kinase 2 (Homo sapiens, UniProt Q92630); experiment: Binding affinity to wild-type human full length DYRK2 (M1 to S528 residues) expressed in mammalian expression system measured after 1 hr by competitive binding assay
T3 sequence (Q92630 whole entry): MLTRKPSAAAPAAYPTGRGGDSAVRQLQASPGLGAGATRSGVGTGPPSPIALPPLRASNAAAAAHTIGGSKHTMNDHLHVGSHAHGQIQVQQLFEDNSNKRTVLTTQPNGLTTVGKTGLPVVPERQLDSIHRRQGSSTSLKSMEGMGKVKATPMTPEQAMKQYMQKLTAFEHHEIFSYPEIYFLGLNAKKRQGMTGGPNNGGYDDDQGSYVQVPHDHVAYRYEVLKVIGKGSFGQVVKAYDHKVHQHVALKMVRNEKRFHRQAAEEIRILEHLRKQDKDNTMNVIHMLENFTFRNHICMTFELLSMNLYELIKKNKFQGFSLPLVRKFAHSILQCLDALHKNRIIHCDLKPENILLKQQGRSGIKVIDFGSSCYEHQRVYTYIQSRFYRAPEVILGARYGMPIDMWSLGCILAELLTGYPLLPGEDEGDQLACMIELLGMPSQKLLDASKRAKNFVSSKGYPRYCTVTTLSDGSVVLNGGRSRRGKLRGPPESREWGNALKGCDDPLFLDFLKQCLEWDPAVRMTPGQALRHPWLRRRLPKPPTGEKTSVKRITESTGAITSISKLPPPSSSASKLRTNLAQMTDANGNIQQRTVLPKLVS

SMILES: CN(C)c1nccc(-c2cnn3ncccc23)n1
- Kd [1]: 70 nM
- Activity [2]: 2.7%
- Kd [3]: 61 nM
- t1/2 [4]: 12 min
- Cmax [5]: 1082.8 ng/mL
- Activity [6]: 94%
- C0 [7]: 1331.5 ng/mL
- AUClast [8]: 275.3 ng·h/mL
- Kd [9]: 15 nM
- Tmax [10]: 1.8 min
- microsomal CLint [11]: 231 µL/min/mg
- MRT [12]: 12 min
- BPR [13]: > 0.35
- Activity [14]: 7.1%
- Kd [15]: 360 nM
